Source: PubChem BioAssay
BB579 growth dn – reduces growth of yeast BB579 in restrictive medium; S. cerevisiae BB579 growth, OD615, 48 h; inhibition, % at 10 µM; 140,000 tested, 0.51% active; AID 804;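 active = inhibition above a set limit, 3 SD over the mean compound inhibition, cut at about 44% in these data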
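Assay system: S. cerevisiae DeaD strain BB579 yeast. Medium: CSMM-D restrictive synthetic medium containing dextrose (glucose). Times: 4 h cell preincubation, 48 h compound exposure, 30 °C humidified. Signal: OD615 turbidity measurement. Benchmarks: positive control amphotericin B 10 µg/mL.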
Yeast life ext – extends the lifespan of yeast; S. cerevisiae growth with nicotinamide, OD615; deaD strain in restrictive glucose medium; inhibition of the nicotinamide effect, % at 10 µM; 130,000 tested, 0.68% active; AID 775;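 active = inhibition above a set limit, placed 3 SD over the median of all compounds, cut at about 26% in these data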;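 note: 0% = nicotinamide-treated wells and 100% = cells grown without nicotinamide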
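assay system = DeaD-strain S. cerevisiae | buffer or medium = restrictive glucose medium | reagent = 1.5 mM nicotinamide | compound = 10 µM single point, 0.25% DMSO | incubation = 48 h compound exposure at 30 °C, humidified | signal = OD615 measurement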
Measles CPE – protection of cells from measles virus; protection (pct of control), % at 4 µM; Measles virus-infected cells, CPE protection, absorbance; 140,000 tested, 1.5% active; in the data active = protection mostly above about 24%, no sharp cut-off; inactive = mostly below about 26%
RAM network inh – inhibitors of the yeast RAM network; S. cerevisiae dse1pr::URA3 reporter, 5-FOA growth OD615, 2 d; analog-sensitive cbk1-as2 kinase mutant strain; inhibition, % at 50 µM; 190,000 tested, 1.8% active;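 active = inhibition above a set limit, 3 SD over mean compound inhibition, cut at about 8.4% in these data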;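 note: 0% = DMSO-only wells with no growth and 100% = 10 µM 1-NA-PP1 full growth; inhibition rescues growth on 5-FOA so higher OD means more RAM inhibition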
An asterisk follows results filed as active; nt = not tested or not shown. Shown are actives, neighbours in structure and some others; about 3.8% of the full set was active somewhere.

SMILES | BB579 growth dn | Yeast life ext | Measles CPE | RAM network inh
COc1cc(OC)cc(C(=O)N[C@H](C(=O)OCC(=O)Nc2ccc(C(C)C)cc2)C(C)C)c1 | -23.2 | 1.8 | 11.5 | 8.5*
O=S(=O)(c1ccc(-c2cn3ccccc3n2)cc1)N1CCOCC1 | -45.4 | -2.9 | 63.5* | 0.8
Cc1nnc(NC(=O)CCn2cnc3ccccc3c2=O)s1 | nt | nt | nt | 0.7
O=C(O)c1ccnc(Cl)c1 | -11.1 | 0.8 | 25.0* | 1.2
Cc1cc(C)c(NC(=O)CSc2nc(COc3ccccc3)nc3ccccc23)c(C)c1 | -81.2 | -4.9 | 3.0 | 1.6
O=C(NCCCn1ccnc1)Nc1cccc2ccccc12 | -31.0 | nt | 25.9* | 1.0
CCOCCCNC(=S)NNC(=O)CCn1nc(C)c(Br)c1C | -25.7 | -8.9 | 39.4* | 0.7
Cc1cc(C(=O)COC(=O)c2ccc[nH]c2=O)c(C)n1-c1ccc(Br)cc1 | 91.3* | -7.5 | 22.5 | 0.0
COc1cccc2c1OCC(CN1CCN(CCC(C)C)C(CCO)C1)=C2 (stereo not drawn) | nt | nt | nt | 1.4
COc1ccc(Cc2nc3ccccc3[nH]2)cc1OC | nt | nt | nt | 0.2
O=C(CSc1nnc(-c2cccnc2)s1)Nc1cccc(C(=O)O)c1 | -46.2 | 5.9 | 1.6 | 10.3*
CCOC(=O)N1CCN(C(=O)CSCc2nc(-c3ccccc3C)oc2C)CC1 | -23.3 | -9.5 | 31.2 | 1.4
COc1cc(S(=O)(=O)NC(C)C)ccc1Cl | -12.9 | -4.3 | 32.7* | 0.2
Cc1cc(OCc2ccc(C(=O)NN=C3CCCC3)cc2)ccc1Cl | 96.9* | -6.4 | 12.6 | 0.0
Cc1ccc(OCC(=O)Nc2ccccc2F)cc1C | nt | nt | nt | 1.8
CCOc1cc(N2CCOCC2)c(OCC)cc1NC(=O)c1ccc(C)cc1 | nt | nt | nt | 2.6
COc1cc(OC)cc(-c2nc3ccccc3c(=O)n2OC(=O)c2ccccc2C)c1 | -11.6 | 61.1* | 1.5 | 5.5
CCOC(=O)c1nnc(-c2ccccc2)nc1Sc1ccccc1Cl | -61.8 | -2.7 | 25.1 | 10.6*
CC(C)N(Cc1nc(-c2ccccc2)no1)S(=O)(=O)c1ccccc1 | -1.0 | -7.3 | 13.7 | 5.1
CC(C)N=C(NS(=O)(=O)c1ccccc1)C(Cl)(Cl)Cl | -27.6 | 39.6* | 21.7 | 1.1
COC(=O)C1=C(C)N(Cc2ccco2)C(=O)/C1=C\c1ccc(N(C)C)cc1 | -24.6 | 7.2 | 20.5 | 5.5
Cc1cc(C)n2ncc(S(=O)(=O)c3ccccc3)c2n1 | nt | nt | nt | -0.4
COc1cc(-c2nc3ccccn3c2/N=C/c2cc(OC)c(O)cc2Cl)ccc1O | nt | nt | nt | 0.0
O=C1c2ccccc2-c2onc3ccc(NCCCn4ccnc4)c1c23 | -44.4 | 79.7* | 6.6 | 37.9*
CC1CN(C(=O)COC(=O)c2cccs2)CC(C)O1 (stereo not drawn) | -19.7 | -0.1 | 36.2* | -0.5
SMILES | BB579 growth dn | Yeast life ext | Measles CPE | RAM network inh
O=C(NC1CCCC1)C(c1cccs1)N(C(=O)c1ccco1)c1ccc2c(c1)OCO2 (stereo not drawn) | -19.9 | nt | 14.5 | -0.2
Cc1cccc(Cn2c(C(=O)OC(C)C)cc3c2ccn3C)c1 | 7.0 | -3.7 | 17.4 | 11.2*
O=[N+]([O-])c1c(C(Cl)Cl)nn(-c2ccccc2)c1N1CCCC1 | -42.5 | 45.2* | nt | -0.1
O=C(NCCc1ccccc1)c1cc2sccc2n1Cc1ccccc1 | -81.6 | -5.3 | 0.6 | 4.4
CCOc1ccc(NC(=O)COC(=O)C2(C)CC2(Cl)Cl)c([N+](=O)[O-])c1 (stereo not drawn) | nt | nt | nt | 9.1*
CNC(=O)c1cc(C)c(-c2ccccc2)s1 | -6.4 | -30.0 | 49.3* | 0.9
CCOC(=O)N1CCC(NC(=O)C2CCN(c3nc(-c4ccc(OC)cc4)no3)CC2)CC1 | -20.1 | -6.8 | 44.2* | 4.0
S=C(Nc1ccc(Nc2ccccc2)cc1)N1CCN(c2ncccn2)CC1 | nt | nt | nt | 6.7
CCOC(=O)C(C)(C)N(Cc1ccc(Cl)cc1)S(=O)(=O)c1ccc(Cl)c([N+](=O)[O-])c1 | -48.5 | 8.2 | 4.2 | 9.4*
CC1=Nc2ccccc2/C1=C/c1sc(=S)n(-c2cccc(C(=O)O)c2)c1O | nt | nt | nt | 10.0*
Cc1cc(N=Cc2c(O)ccc3cc(Br)ccc23)no1 | 41.0 | 20.8 | 6.7 | -0.3
CCOC(=O)N1CCN(CC(O)COC(CC)c2ccccc2)CC1 (stereo not drawn) | -13.7 | 0.6 | 46.8* | 0.6
O=C(CCc1ccccc1)Nc1ccc(NC(=O)c2ccco2)nc1 | 6.0 | -32.9 | 25.4* | 2.2
COc1ccc(/C=N/Nc2nnc(Cc3ccc(OC)c(OC)c3)c(=O)[nH]2)cc1OC | -17.7 | 4.3 | 6.8 | 9.7*
Cc1ccc(-c2nnn(CC(=O)N(CC3CCCO3)C(C(=O)NCC3CCCO3)c3ccc(F)cc3)n2)o1 (stereo not drawn) | -27.3 | nt | 41.6* | 2.1
O=c1c2ccccc2sn1-c1cc(S(=O)(=O)N2CCOCC2)ccc1N1CCOCC1 | -45.9 | -2.4 | 16.3 | 9.2*
Cn1cc(CNC(=O)c2cc(-c3ccccc3)nc3ccc(Br)cc23)cn1 | -51.4 | -4.5 | 11.0 | 3.5
CCOC(=O)N1CCN(C(=O)C(=O)NNC(=O)COc2ccc(Cl)cc2)CC1 | -6.5 | -8.5 | 6.0 | 0.5
CC(=C\C(=O)O)/C(=C/c1ccccc1)C(=O)O | -20.6 | 9.7 | 24.9* | -0.6
CCCOC(=O)c1ccc(Oc2c(-c3ccc(OC)cc3O)n[nH]c2C)cc1 | -41.2 | -23.7 | -1.5 | 10.4*
CCCn1c(SCC(=O)NCc2ccc(Cl)cc2)n[nH]c1=O | nt | nt | nt | 0.1
CCOC(=O)C(=NCCCN1CCOCC1)NNc1cccc(C(F)(F)F)c1 | nt | nt | nt | 0.3
Cc1cccnc1CN1CCN(Cc2nc(C(c3ccccc3)c3ccccc3)no2)CC1 | nt | nt | nt | 2.4
COc1cc(/C=N/NC(=O)C(N)=O)ccc1OCC(=O)N1C(C)CCCC1C (stereo not drawn) | nt | nt | nt | 1.2
CC(=O)n1cc([C@@H]2C=C(C(=O)NCc3ccccc3)O[C@H](OCCCCO)C2)c2ccccc21 | nt | nt | nt | 3.1
SMILES | BB579 growth dn | Yeast life ext | Measles CPE | RAM network inh
O=C(NCc1ccco1)C(=O)NCC1OCCN1S(=O)(=O)c1ccc(Cl)cc1 (stereo not drawn) | -36.7 | 7.0 | 17.0 | 2.6
C/C(=N\NC(=O)c1ccccc1O)C1C(=O)c2ccccc2C1=O | -49.0 | 97.9* | 7.0 | 2.6
COC(=O)c1ccccc1NC(=O)/C=N/O | -40.6 | -13.8 | 43.7* | -0.4
Cc1c(-c2nc(N)nc(Nc3ccc(F)cc3)n2)oc2ccccc12 | -39.8 | -5.3 | 9.1 | 2.7
Cc1cc(N2CCN(C/C=C/c3ccccc3)CC2)n2ncnc2n1 | -63.0 | -0.3 | 32.0* | 1.5
CCOC(=O)C(C)c1nc2ccccc2[nH]c1=O (stereo not drawn) | -58.0 | -13.8 | 25.3* | -1.6
COc1ccc(/C=C2/C(=O)N(c3nc4ccccc4s3)N=C2CSc2ccc(Cl)cc2)cc1 | -18.1 | 6.8 | 21.0 | 6.4
CC(=O)c1ccc(NC(=O)c2ccc(CSc3ccccc3)o2)cc1 | -42.0 | -7.1 | 6.5 | 8.6*
CCOC(=O)CC(NC(=O)C1c2ccccc2Oc2ccccc21)c1ccccc1Cl (stereo not drawn) | -19.9 | -1.8 | 4.4 | 4.0
Cc1[nH]nc(-c2ccc(O)cc2O)c1Oc1ccccc1 | -27.2 | -5.8 | 5.4 | 0.0
O=c1c2ccccc2nnn1Cc1ccc(Br)cc1 | nt | nt | nt | 2.1
CCCC(c1nnnn1Cc1ccco1)N1CCN(C(=O)c2ccco2)CC1 (stereo not drawn) | -30.5 | -0.2 | 44.0* | 0.4
